Laboratory results reported in ChEMBL document CHEMBL1932925, “Synthesis, biological evaluation, and molecular docking studies of cinnamic acyl 1,3,4-thiadiazole amide derivatives as novel antitubulin agents” (Bioorg Med Chem, 2012).
Converted amounts (≈) assume the structure as drawn.

Tested on: not listed separately
Assay: Inhibition of bovine brain tubulin polymerization preincubated for 10 mins measured after 20 mins
Set-up: species or system Bos taurus
Details: not given
Summary of the method: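 Tubulin purified from bovine brain, used at 10 µM in glutamate buffer and preincubated with varying compound concentrations at 30 °C, then cooled to 0 °C. GTP added and mixtures warmed to 30 °C in a recording spectrophotometer, with assembly followed turbidimetrically.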

| Structure (SMILES) | IC50 [µg/mL] |
| --- | --- |
| COc1ccc(/C=C/C(=O)Nc2nnc(-c3ccc(OC)cc3)s2)cc1 | 1.16 (≈ 3.16 µM) |
| COc1ccc(-c2nnc(NC(=O)/C=C/c3ccccc3)s2)cc1 | 3.08 (≈ 9.13 µM) |
| O=C(/C=C/c1ccc(C(F)(F)F)cc1)Nc1nnc(-c2ccc(Br)cc2)s1 | 10.6 (≈ 23.3 µM) |
| Cc1ccc(-c2nnc(NC(=O)/C=C/c3ccccc3)s2)cc1 | 4.83 (≈ 15 µM) |
| COc1ccc(-c2nnc(NC(=O)/C=C/c3ccc(C(F)(F)F)cc3)s2)cc1 | 3.17 (≈ 7.82 µM) |
| Cc1ccc(-c2nnc(NC(=O)/C=C/c3ccc(C(F)(F)F)cc3)s2)cc1 | 5.16 (≈ 13.3 µM) |
| O=C(/C=C/c1ccccc1)Nc1nnc(-c2ccccc2)s1 | 5.68 (≈ 18.5 µM) |
| O=C(/C=C/c1ccccc1)Nc1nnc(-c2ccc(Br)cc2)s1 | 7.05 (≈ 18.3 µM) |
| COc1ccc(/C=C\c2cc(OC)c(OC)c(OC)c2)cc1O [COMBRETASTATIN A4] | 0.81 (≈ 2.56 µM) |
| O=C(/C=C/c1ccc(F)cc1)Nc1nnc(-c2ccccc2)s1 | 5.87 (≈ 18 µM) |
| COc1ccc(/C=C/C(=O)Nc2nnc(-c3ccccc3)s2)cc1 | 3.02 (≈ 8.95 µM) |
| O=C(/C=C/c1ccc(F)cc1)Nc1nnc(-c2ccc(Br)cc2)s1 | 8.66 (≈ 21.4 µM) |
| COc1ccc(-c2nnc(NC(=O)/C=C/c3ccc(F)cc3)s2)cc1 | 3.05 (≈ 8.58 µM) |
| O=C(/C=C/c1ccc(C(F)(F)F)cc1)Nc1nnc(-c2ccccc2)s1 | 5.52 (≈ 14.7 µM) |
| COc1ccc(/C=C/C(=O)Nc2nnc(-c3ccc(Br)cc3)s2)cc1 | 4.11 (≈ 9.87 µM) |
| O=C(/C=C/c1ccccc1)Nc1nnc(-c2ccc(Cl)cc2)s1 | 6.56 (≈ 19.2 µM) |
| Cc1ccc(/C=C/C(=O)Nc2nnc(-c3ccccc3)s2)cc1 | 4.49 (≈ 14 µM) |

More lines, now with the values ahead:

| IC50 [µg/mL] | Structure (SMILES) |
| --- | --- |
| 5.68 (≈ 15.3 µM) | COc1ccc(/C=C/C(=O)Nc2nnc(-c3ccc(Cl)cc3)s2)cc1 |
| 5.08 (≈ 15 µM) | Cc1ccc(-c2nnc(NC(=O)/C=C/c3ccc(F)cc3)s2)cc1 |
| 2.64 (≈ 7.51 µM) | COc1ccc(/C=C/C(=O)Nc2nnc(-c3ccc(C)cc3)s2)cc1 |
| 7.83 (≈ 19.1 µM) | O=C(/C=C/c1ccc(C(F)(F)F)cc1)Nc1nnc(-c2ccc(Cl)cc2)s1 |
| 2.56 (≈ 7.28 µM) | COc1ccc(-c2nnc(NC(=O)/C=C/c3ccc(C)cc3)s2)cc1 |
| 7.08 (≈ 19.7 µM) | O=C(/C=C/c1ccc(F)cc1)Nc1nnc(-c2ccc(Cl)cc2)s1 |
| 5.02 (≈ 12.5 µM) | Cc1ccc(/C=C/C(=O)Nc2nnc(-c3ccc(Br)cc3)s2)cc1 |
| 4.79 (≈ 13.5 µM) | Cc1ccc(/C=C/C(=O)Nc2nnc(-c3ccc(Cl)cc3)s2)cc1 |
| 4.15 (≈ 12.4 µM) | Cc1ccc(/C=C/C(=O)Nc2nnc(-c3ccc(C)cc3)s2)cc1 |

Tested on: MCF7
Assay: Antiproliferative activity against human MCF7 cells after 48 hrs by MTT assay
Format: functional, cell-based
Details: MCF7, 48 h
Summary of the method: (§1)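 Cells diluted to 2×10^4 cells mL⁻¹ in complete medium, plated and held 24 h at 37 °C, 5% CO₂ before dosing at pre-set concentrations. After 48 h exposure, MTT (2.5 mg mL⁻¹ in PBS) added for 4 h, then SDS–isobutyl alcohol–HCl extraction solution overnight at 37 °C. Absorbance read at 570 nm. Three replicate wells per concentration, each assay run at least three times.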

| Structure (SMILES) | IC50 [µg/mL] |
| --- | --- |
| COc1ccc(/C=C/C(=O)Nc2nnc(-c3ccc(OC)cc3)s2)cc1 | 0.28 (≈ 0.762 µM) |
| COc1ccc(-c2nnc(NC(=O)/C=C/c3ccccc3)s2)cc1 | 0.78 (≈ 2.31 µM) |
| O=C(/C=C/c1ccc(C(F)(F)F)cc1)Nc1nnc(-c2ccc(Br)cc2)s1 | 1.58 (≈ 3.48 µM) |
| Cc1ccc(-c2nnc(NC(=O)/C=C/c3ccccc3)s2)cc1 | 1.19 (≈ 3.7 µM) |
| COc1ccc(-c2nnc(NC(=O)/C=C/c3ccc(C(F)(F)F)cc3)s2)cc1 | 0.79 (≈ 1.95 µM) |
| Cc1ccc(-c2nnc(NC(=O)/C=C/c3ccc(C(F)(F)F)cc3)s2)cc1 | 1.1 (≈ 2.82 µM) |
| O=C(/C=C/c1ccccc1)Nc1nnc(-c2ccccc2)s1 | 1.47 (≈ 4.78 µM) |
| COc1cc2c(c(OC)c1OC)-c1ccc(OC)c(=O)cc1[C@@H](NC(C)=O)CC2 [COLCHICINE] | 0.53 (≈ 1.33 µM) |
| O=C(/C=C/c1ccccc1)Nc1nnc(-c2ccc(Br)cc2)s1 | 1.5 (≈ 3.88 µM) |
| COc1ccc(/C=C\c2cc(OC)c(OC)c(OC)c2)cc1O [COMBRETASTATIN A4] | 0.41 (≈ 1.3 µM) |
| O=C(/C=C/c1ccc(F)cc1)Nc1nnc(-c2ccccc2)s1 | 1.45 (≈ 4.46 µM) |
| COc1ccc(/C=C/C(=O)Nc2nnc(-c3ccccc3)s2)cc1 | 0.83 (≈ 2.46 µM) |
| O=C(/C=C/c1ccc(F)cc1)Nc1nnc(-c2ccc(Br)cc2)s1 | 1.49 (≈ 3.69 µM) |
| COc1ccc(-c2nnc(NC(=O)/C=C/c3ccc(F)cc3)s2)cc1 | 0.85 (≈ 2.39 µM) |
| O=C(/C=C/c1ccc(C(F)(F)F)cc1)Nc1nnc(-c2ccccc2)s1 | 1.52 (≈ 4.05 µM) |
| COc1ccc(/C=C/C(=O)Nc2nnc(-c3ccc(Br)cc3)s2)cc1 | 1.13 (≈ 2.71 µM) |
| O=C(/C=C/c1ccccc1)Nc1nnc(-c2ccc(Cl)cc2)s1 | 1.42 (≈ 4.15 µM) |
| Cc1ccc(/C=C/C(=O)Nc2nnc(-c3ccccc3)s2)cc1 | 1.23 (≈ 3.83 µM) |

Now from value to molecule:

| IC50 [µg/mL] | Structure (SMILES) |
| --- | --- |
| 0.91 (≈ 2.45 µM) | COc1ccc(/C=C/C(=O)Nc2nnc(-c3ccc(Cl)cc3)s2)cc1 |
| 1.27 (≈ 3.74 µM) | Cc1ccc(-c2nnc(NC(=O)/C=C/c3ccc(F)cc3)s2)cc1 |
| 0.35 (≈ 0.996 µM) | COc1ccc(/C=C/C(=O)Nc2nnc(-c3ccc(C)cc3)s2)cc1 |
| 1.65 (≈ 4.03 µM) | O=C(/C=C/c1ccc(C(F)(F)F)cc1)Nc1nnc(-c2ccc(Cl)cc2)s1 |
| 0.31 (≈ 0.882 µM) | COc1ccc(-c2nnc(NC(=O)/C=C/c3ccc(C)cc3)s2)cc1 |
| 1.58 (≈ 4.39 µM) | O=C(/C=C/c1ccc(F)cc1)Nc1nnc(-c2ccc(Cl)cc2)s1 |
| 1.32 (≈ 3.3 µM) | Cc1ccc(/C=C/C(=O)Nc2nnc(-c3ccc(Br)cc3)s2)cc1 |
| 1.44 (≈ 4.05 µM) | Cc1ccc(/C=C/C(=O)Nc2nnc(-c3ccc(Cl)cc3)s2)cc1 |
| 0.61 (≈ 1.82 µM) | Cc1ccc(/C=C/C(=O)Nc2nnc(-c3ccc(C)cc3)s2)cc1 |

Tested on: MCF7
Assay: Induction of cell cycle arrest in human MCF7 cells assessed as accumulation at G2/M phase at 5 ug/ml after 24 hrs by flow cytometric analysis (reference value: 18%)
Format: functional
Details: not given

| Structure (SMILES) | Activity [%] |
| --- | --- |
| COc1ccc(/C=C/C(=O)Nc2nnc(-c3ccc(OC)cc3)s2)cc1 | 68 |
| COc1cc2c(c(OC)c1OC)-c1ccc(OC)c(=O)cc1[C@@H](NC(C)=O)CC2 [COLCHICINE] | 79 |

Tested on: A549
Assay: Antiproliferative activity against human A549 cells after 48 hrs by MTT assay
Format: functional, cell-based
Details: A549, 48 h
Summary of the method: as §1

| Structure (SMILES) | IC50 [µg/mL] |
| --- | --- |
| COc1ccc(/C=C/C(=O)Nc2nnc(-c3ccc(OC)cc3)s2)cc1 | 0.52 (≈ 1.42 µM) |
| COc1ccc(-c2nnc(NC(=O)/C=C/c3ccccc3)s2)cc1 | 0.68 (≈ 2.02 µM) |
| O=C(/C=C/c1ccc(C(F)(F)F)cc1)Nc1nnc(-c2ccc(Br)cc2)s1 | 4.68 (≈ 10.3 µM) |
| Cc1ccc(-c2nnc(NC(=O)/C=C/c3ccccc3)s2)cc1 | 1.38 (≈ 4.29 µM) |
| COc1ccc(-c2nnc(NC(=O)/C=C/c3ccc(C(F)(F)F)cc3)s2)cc1 | 0.69 (≈ 1.7 µM) |
| Cc1ccc(-c2nnc(NC(=O)/C=C/c3ccc(C(F)(F)F)cc3)s2)cc1 | 1.61 (≈ 4.13 µM) |
| O=C(/C=C/c1ccccc1)Nc1nnc(-c2ccccc2)s1 | 1.75 (≈ 5.69 µM) |
| COc1cc2c(c(OC)c1OC)-c1ccc(OC)c(=O)cc1[C@@H](NC(C)=O)CC2 [COLCHICINE] | 0.75 (≈ 1.88 µM) |
| O=C(/C=C/c1ccccc1)Nc1nnc(-c2ccc(Br)cc2)s1 | 2.18 (≈ 5.64 µM) |
| COc1ccc(/C=C\c2cc(OC)c(OC)c(OC)c2)cc1O [COMBRETASTATIN A4] | 0.55 (≈ 1.74 µM) |
| O=C(/C=C/c1ccc(F)cc1)Nc1nnc(-c2ccccc2)s1 | 1.82 (≈ 5.59 µM) |
| COc1ccc(/C=C/C(=O)Nc2nnc(-c3ccccc3)s2)cc1 | 0.76 (≈ 2.25 µM) |
| O=C(/C=C/c1ccc(F)cc1)Nc1nnc(-c2ccc(Br)cc2)s1 | 2.83 (≈ 7 µM) |
| COc1ccc(-c2nnc(NC(=O)/C=C/c3ccc(F)cc3)s2)cc1 | 0.75 (≈ 2.11 µM) |
| O=C(/C=C/c1ccc(C(F)(F)F)cc1)Nc1nnc(-c2ccccc2)s1 | 1.78 (≈ 4.74 µM) |
| COc1ccc(/C=C/C(=O)Nc2nnc(-c3ccc(Br)cc3)s2)cc1 | 1.04 (≈ 2.5 µM) |
| O=C(/C=C/c1ccccc1)Nc1nnc(-c2ccc(Cl)cc2)s1 | 2.02 (≈ 5.91 µM) |
| Cc1ccc(/C=C/C(=O)Nc2nnc(-c3ccccc3)s2)cc1 | 1.58 (≈ 4.92 µM) |

Second part, the molecule after the results:

| IC50 [µg/mL] | Structure (SMILES) |
| --- | --- |
| 1.38 (≈ 3.71 µM) | COc1ccc(/C=C/C(=O)Nc2nnc(-c3ccc(Cl)cc3)s2)cc1 |
| 1.23 (≈ 3.62 µM) | Cc1ccc(-c2nnc(NC(=O)/C=C/c3ccc(F)cc3)s2)cc1 |
| 0.66 (≈ 1.88 µM) | COc1ccc(/C=C/C(=O)Nc2nnc(-c3ccc(C)cc3)s2)cc1 |
| 3.09 (≈ 7.54 µM) | O=C(/C=C/c1ccc(C(F)(F)F)cc1)Nc1nnc(-c2ccc(Cl)cc2)s1 |
| 0.58 (≈ 1.65 µM) | COc1ccc(-c2nnc(NC(=O)/C=C/c3ccc(C)cc3)s2)cc1 |
| 2.06 (≈ 5.73 µM) | O=C(/C=C/c1ccc(F)cc1)Nc1nnc(-c2ccc(Cl)cc2)s1 |
| 1.51 (≈ 3.77 µM) | Cc1ccc(/C=C/C(=O)Nc2nnc(-c3ccc(Br)cc3)s2)cc1 |
| 1.25 (≈ 3.51 µM) | Cc1ccc(/C=C/C(=O)Nc2nnc(-c3ccc(Cl)cc3)s2)cc1 |
| 1.08 (≈ 3.22 µM) | Cc1ccc(/C=C/C(=O)Nc2nnc(-c3ccc(C)cc3)s2)cc1 |

Tested on: MCF7
Assay: Induction of cell cycle arrest in human MCF7 cells assessed as accumulation at G0/G1 phase at 5 ug/ml after 24 hrs by flow cytometric analysis (reference value: 66%)
Format: functional
Details: not given

| Structure (SMILES) | Activity [%] |
| --- | --- |
| COc1ccc(/C=C/C(=O)Nc2nnc(-c3ccc(OC)cc3)s2)cc1 | 2 |
| COc1cc2c(c(OC)c1OC)-c1ccc(OC)c(=O)cc1[C@@H](NC(C)=O)CC2 [COLCHICINE] | 2 |

Tested on: MCF7
Assay: Induction of cell cycle arrest in human MCF7 cells assessed as accumulation at S phase at 5 ug/ml after 24 hrs by flow cytometric analysis (reference value: 12%)
Format: functional
Details: not given

| Structure (SMILES) | Activity [%] |
| --- | --- |
| COc1ccc(/C=C/C(=O)Nc2nnc(-c3ccc(OC)cc3)s2)cc1 | 2 |
| COc1cc2c(c(OC)c1OC)-c1ccc(OC)c(=O)cc1[C@@H](NC(C)=O)CC2 [COLCHICINE] | 3 |
